CAL PDZ FP-1 – blocks peptide binding to the human CAL PDZ domain; purified CAL PDZ, TMR-peptide fluorescence polarization, 1 h; inhibition, % at 24.9 µM; 300,000 tested, 0.92% active;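 active = mean inhibition of at least 30% with at least half of replicates also reaching 30%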;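 also: 0% = DMSO neutral control and 100% = excess unlabeled competitor peptide PRC23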
DENV2 CPE – protects cells from dengue virus 2 cytopathic effect | DENV2-infected cells, cytopathic effect rescue, plate reader | 350,000 tested, 1.7% active | CPE inhibition, % at 9.99 µM; in the data active = CPE inhibition above about 20%, passing the limit was not always enough; tested in BHK-21 cells;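 also: 0% = median of neutral control wells and 100% = median of positive control wells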
S100A4 MyoIIA – S100A4-myosin IIA interaction inhibition; P26447; S100A4/TAMRA-MyoIIA peptide fluorescence polarization; inhibition, % at 10.7 µM; 360,000 tested, 0.14% active; AID 652163;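 active = mean inhibition of at least 70% across replicates, with every replicate also reaching that level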
Target sequence (P26447 whole entry, looked up): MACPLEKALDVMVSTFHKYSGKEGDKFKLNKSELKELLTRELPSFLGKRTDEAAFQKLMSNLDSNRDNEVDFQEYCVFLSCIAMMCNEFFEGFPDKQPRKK
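assay system = human S100A4 monomer with TAMRA-labelled myosin IIA peptide | also added = labelled myosin peptide probe, 5 nM | incubation = 5 min between mix addition and reading | control set = DMSO and TFP controls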
CAL PDZ FP-2 – human CAL PDZ-peptide interaction inhibition; Q9HD26; purified CAL PDZ, TMR-peptide fluorescence polarization, 1 h; inhibition, % at 20 µM; 330,000 tested, 0.02% active; AID 504414;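 active = highest replicate inhibition of at least 40%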;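 also: plate controls were DMSO neutral control wells for no effect and unlabeled competitor peptide control wells for full effect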
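Read-out basis: mP drop reported as inhibition | Assay system: Tagged CAL PDZ protein CerCALP, purified | Benchmarks: Unlabelled peptide for full inhibition, DMSO wells as neutral | Schedule: 1 h incubation at room temperature before polarization reading | Buffer or medium: Sodium phosphate/NaCl buffer pH 7.4 with TCEP, IgG, Thesit | Doses: Single point, 20 µM | Measured by: Fluorescence polarization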
ERAP1 HTS inh – inhibitors of human ERAP1 aminopeptidase. Q9NZ08. recombinant ERAP1, Leu-AMC fluorescence, 60 min. inhibition, % at 10.7 µM. 340,000 tested, 0.15% active. AID 652197;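 active = mean replicate inhibition of at least 30%, or all replicates individually reaching that 30% level; inactive = mean below 30% and not every replicate reaching it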;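 also: 0% = neutral control wells and 100% = L-leucinethiol positive control wells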
SIRT5 block – inhibitors of human sirtuin-5 desuccinylase; Q9NXA8; Purified SirT5, succinyl-peptide AMC, trypsin-coupled fluorescence; AID 652115; inhibition, % at 15 µM; 330,000 tested, 1.1% active; in the data active = inhibition above about 15%
Target sequence (Q9NXA8 whole entry, looked up): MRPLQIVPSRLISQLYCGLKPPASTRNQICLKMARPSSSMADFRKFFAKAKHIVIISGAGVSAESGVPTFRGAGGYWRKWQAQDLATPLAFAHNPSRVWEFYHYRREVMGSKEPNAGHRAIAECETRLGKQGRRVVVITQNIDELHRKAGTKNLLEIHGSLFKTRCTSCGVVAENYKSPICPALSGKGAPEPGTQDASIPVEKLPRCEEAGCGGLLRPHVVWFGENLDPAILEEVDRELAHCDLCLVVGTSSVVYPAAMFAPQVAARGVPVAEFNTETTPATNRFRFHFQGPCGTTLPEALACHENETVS
The depositor's hits bear a star; / = no result given. This is a sample that favours compounds with a hit; in the whole collection about 2.9% have one here.

SMILES	CAL PDZ FP-1	DENV2 CPE	S100A4 MyoIIA	CAL PDZ FP-2	ERAP1 HTS inh	SIRT5 block
CS(=O)(=O)c1ccc(C(=O)NC2CCCc3ccccc32)cc1 (centres undefined)	57.9*	/	/	0.2	/	/
CN(C)S(=O)(=O)c1cc(NC(=O)Cn2ccsc2=N)ccc1Cl	101.0*	4.0	-4.4	0.3	-4.3	-2.0
CC(C)C[C@H](NC(=O)NCCC1=CCCCC1)C(=O)O	0.0	-4.4	-0.6	-0.8	2.8	-0.1
CCN(CC)S(=O)(=O)c1ccc(NC(=S)NC(=O)C(C)C)cc1	-2.3	-3.9	-2.6	-1.8	-2.0	-1.3
Cc1ccc(NC(=O)Cn2nnc(C(=O)Nc3ccc(F)c(Cl)c3)c2N)cc1	/	-0.9	2.0	0.7	-2.0	-1.3
C[C@@H]1CN([C@@H](C)CO)C(=O)c2cccc(NC(=O)Nc3ccccc3)c2O[C@@H]1CN(C)S(=O)(=O)c1cn(C)cn1	/	11.4	-16.6	/	-4.2	5.6
c1ccc(COCCCn2cc(-c3ccccc3)nn2)cc1	0.9	45.5*	3.3	-6.2	-0.5	-4.1
CCC(=O)N1C[C@H](C)[C@@H](OC)CN(C)C(=O)c2ccc(NC(=O)NC(C)C)cc2OC[C@@H]1C	/	-2.5	52.8	/	1.8	-0.7
COc1ccc2c3c(n(C)c2c1)[C@H](CO)N(C)CC31CCN(C(=O)CN2CCOCC2)CC1	/	52.9*	-5.4	/	/	-2.6
COc1cc(/C=N/OCC(=O)Nc2cc(C)on2)ccc1OCc1ccccc1	-0.5	-5.9	1.7	0.3	0.8	28.0*
O=C(COC(=O)c1cccc(-n2cnnn2)c1)c1ccc(F)cc1	-2.1	-6.1	-5.0	-2.7	2.8	-6.5
CN1c2ccc(C#Cc3cccnc3)cc2[C@@H]2[C@@H](CCN2S(=O)(=O)c2cccc(F)c2)[C@H]1CO	/	-13.4	-6.2	/	-1.2	1.9
O=S(=O)(Nc1nc(SCc2ccc(Cl)cc2)n[nH]1)c1ccc(F)cc1	1.6	28.9*	-9.4	-1.0	1.0	-4.8
c1ccc(Nc2c(-c3ccco3)nc3ccccn23)cc1	4.2	/	/	-1.4	/	/
C/C(=N\Nc1ccc(C(=O)O)cc1)c1ccc(Cl)s1	-0.8	-0.4	-1.9	-4.2	-0.6	23.4*
O=C(CN1CCOCC1)N1CCCCN2[C@H](C1)[C@@H](c1ccc(C#Cc3ccccc3F)cc1)[C@@H]2CO	/	-4.3	4.3	/	-3.2	-0.5
COc1ccc(-c2cnc3c(c2)C(=O)N([C@@H](C)CO)C[C@@H](C)[C@H](CN(C)C(=O)Cc2cccnc2)O3)cc1	/	-5.4	-4.9	/	0.3	8.1
O=C(C[C@H]1CC[C@H]2[C@@H](COC[C@H](O)CN2C(=O)Nc2ccc(F)cc2)O1)NCCc1ccncc1	/	-0.2	8.7	/	0.7	18.0*
NC(c1csc(Nc2ccc(C(=O)NCCCO)cn2)n1)C1CCCCC1 (centres undefined)	/	2.2	-1.2	/	-2.6	/
Cc1sc(NC(=O)CSc2n[nH]c(N)n2)c(C#N)c1C	/	0.6	-8.1	-4.0	2.2	15.6*
COCc1[nH][nH]c(=O)c1/C=N/N1CCOCC1	43.3*	-4.9	11.1	-1.4	-0.5	-0.1
C[C@H](CO)N1C[C@H](C)[C@@H](CN(C)C(=O)c2cnccn2)Oc2ncc(/C=C/c3ccccc3)cc2C1=O	/	6.2	-3.9	/	-0.3	-4.1
CCCC(=O)Nc1ccc2c(c1)C(=O)N(C)C[C@@H](OC)[C@@H](C)CN(C(=O)c1ccccc1F)[C@H](C)CO2	/	-9.7	-4.9	/	-1.6	-5.6
O=C(CNCc1ccccn1)Nc1cc(C(F)(F)F)ccc1N1CCOCC1	-0.2	6.1	-9.5	-0.5	-0.3	17.3*
O=C(c1cnn(C(=O)CN2CCCC2=O)c1)c1ccccc1O	93.1*	-6.1	-0.6	13.2	0.5	0.6
C[C@H]1CN([C@@H](C)CO)C(=O)c2cc(C3=CCCC3)cnc2O[C@@H]1CN(C)C(=O)C1CCC1	/	-5.3	0.5	/	-0.1	-4.4

Source: PubChem (Broad Institute)
